Source: ChEMBL document CHEMBL4038317, “Discovery of a Benzamide Derivative That Protects Pancreatic β-Cells against Endoplasmic Reticulum Stress” (J Med Chem, 2017)
Activity calls are given as the source filed them. No cut-off for these calls is given here.

Experiments:
INS1 [1] = test: Cytoprotective activity against tunicamycin ER stress-induced apoptosis in rat INS-1 cells assessed as viable cells at 0.1 uM after 48 hrs by phase contrast microscopic analysis; type: functional, cell-based
In short: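 INS-1 cells were exposed to tunicamycin 0.1 μg/mL with compound (0.1 μM) or DMSO for 48 h. Live-cell phase-contrast images were taken at 10×; 3 independent experiments.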

Mus musculus [2] = test: Antidiabetic activity in STZ-induced diabetic C57BL/6 mouse model assessed as blood glucose level at 5 mg/kg, ip administrated qd with streptozotocin for 5 days followed by compound administration alone for 2 more weeks measured on every third day during 5 hr fasting (reference value: 422 mg/dL); type: functional
INS1 [3] = test: Cytoprotective activity in rat INS-1 cells assessed as protection against tunicamycin-induced ER stress-mediated reduction in cell viability after 3 days by CellTiter-Glo assay relative tunicamycin; type: functional; settings: INS1, 72 h
In short: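 INS-1 cells, 3×10^3 per well, were co-treated with tunicamycin 0.1 μg/mL and compound for 72 h. Viability was read as intracellular ATP by luminescence and expressed as fold of no-tunicamycin cells. EC50 and maximum activity were taken as the increase in viability versus tunicamycin alone. Triplicate wells, three independent experiments.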

Beta-TC6 = test: Cytotoxicity against mouse BetaTC6 cells assessed as reduction in cell viability up to 40 uM after 3 days by CellTiter-Glo assay; type: cell-based; settings: beta-tc6, 72 h
Mus musculus [4] = test: Antidiabetic activity in STZ-induced diabetic overnight fasted C57BL/6 mouse model assessed as blood glucose level at 5 mg/kg, ip administrated qd with streptozotocin for 5 days followed by compound administration alone for 2 more weeks measured at 15 mins post last dose relative to control; type: functional, organism-based
In short: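 Same STZ/compound i.p. regimen in male C57BL/6 mice, vehicle group as control. Intraperitoneal glucose tolerance test in overnight-fasted mice: glucose 2 g/kg i.p., blood glucose read at set times after the glucose load.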

[5] = molecular target: T1, Eukaryotic translation initiation factor 2-alpha kinase 3 (Rattus norvegicus, UniProt Q9Z1Z1); test: Inhibition of PERK activation in rat INS-1 cells assessed as suppression of tunicamycin-induced CHOP mRNA expression after 8 hrs by qRT-PCR analysis; type: cell-based
T1 sequence (Q9Z1Z1 whole entry): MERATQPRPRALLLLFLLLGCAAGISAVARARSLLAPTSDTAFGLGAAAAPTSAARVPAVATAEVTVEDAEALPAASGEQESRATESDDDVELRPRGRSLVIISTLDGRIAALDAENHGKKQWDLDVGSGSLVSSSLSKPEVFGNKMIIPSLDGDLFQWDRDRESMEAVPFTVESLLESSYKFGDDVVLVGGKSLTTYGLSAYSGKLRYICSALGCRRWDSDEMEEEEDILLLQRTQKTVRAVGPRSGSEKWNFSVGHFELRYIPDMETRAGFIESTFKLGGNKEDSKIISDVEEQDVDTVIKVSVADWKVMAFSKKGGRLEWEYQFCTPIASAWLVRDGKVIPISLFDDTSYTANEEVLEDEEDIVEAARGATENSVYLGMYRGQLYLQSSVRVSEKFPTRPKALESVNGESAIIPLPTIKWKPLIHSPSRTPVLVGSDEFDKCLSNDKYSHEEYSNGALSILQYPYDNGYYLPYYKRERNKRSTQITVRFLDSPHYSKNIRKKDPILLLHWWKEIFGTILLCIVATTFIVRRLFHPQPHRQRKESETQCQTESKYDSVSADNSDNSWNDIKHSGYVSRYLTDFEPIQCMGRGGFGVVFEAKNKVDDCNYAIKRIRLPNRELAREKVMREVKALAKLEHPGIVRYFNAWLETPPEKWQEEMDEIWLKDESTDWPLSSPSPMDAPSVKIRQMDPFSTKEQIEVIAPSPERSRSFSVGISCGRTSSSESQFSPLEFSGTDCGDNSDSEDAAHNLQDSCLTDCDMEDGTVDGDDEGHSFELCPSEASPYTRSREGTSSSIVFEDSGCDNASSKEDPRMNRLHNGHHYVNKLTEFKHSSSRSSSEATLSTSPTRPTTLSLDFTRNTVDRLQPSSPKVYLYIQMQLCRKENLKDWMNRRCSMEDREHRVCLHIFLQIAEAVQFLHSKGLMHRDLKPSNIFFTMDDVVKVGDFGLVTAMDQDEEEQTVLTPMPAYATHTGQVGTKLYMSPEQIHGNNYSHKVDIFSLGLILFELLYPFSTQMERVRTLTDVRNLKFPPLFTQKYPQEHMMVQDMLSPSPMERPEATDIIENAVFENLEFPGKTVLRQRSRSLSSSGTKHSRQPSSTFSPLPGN
In short: (§1)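 INS-1 cells, 4×10^5 per well, were exposed to tunicamycin 0.1 μg/mL with compound or DMSO for 8 h. qRT-PCR for ATF4, CHOP, Bip, GRP94, or spliced XBP1 using splicing-specific primers. Values were normalized to cyclophilin A by ΔΔCt and given as fold over untreated control. Triplicate wells, 3 independent experiments.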

Rattus norvegicus = species on record: Rattus norvegicus; test: Inhibition of tunicamycin ER stress-induced IRE1alpha activation in rat INS-1 cells assessed as suppression of tunicamycin-induced increase in XBP1 mRNA levels up to 10 uM after 8 hrs by qRT-PCR analysis; type: cell-based; in short: as §1

`O=C(NCc1ccc(C(F)(F)F)cc1)c1cccc(CN2CCCCC2)c1` was tested, and the Activity (INS1 [1]) was “Active”, the Activity (Mus musculus [2]) was 314 mg/dL and the Emax (INS1 [3]) was 97%. The Activity (Beta-TC6) was “Non-Toxic”, the Activity (Mus musculus [4]) was “Active” and the IC50 [5] was 37 nM. For the same compound, the inhibition (Rattus norvegicus) was “Active”.
